Data reported in ChEMBL document CHEMBL1165982, “Induction of G(2)/M phase arrest and apoptosis by oridonin in human laryngeal carcinoma cells” (J Nat Prod, 2010).
Calls of active or inactive are those of the source.

Tests used:
Format in all cases: functional, cell-based
HEp-2 [1] = experiment: Induction of apoptosis in human Hep2 cells assessed as pro-caspase 3 level at 36 uM by Western blot analysis; settings: TDE = time-dependent effect
In short: (§1)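 Treatment: 36 µM for 0, 6, 12 or 24 h, alone or with 2.5 mM N-acetylcysteine or 500 U/mL catalase. Lysis 60 min at 4 °C in Hepes pH 7.4/1% Triton X-100 with phosphatase and protease inhibitors, spin 13000g. Lysates run on 12% SDS-PAGE, blotted to nitrocellulose, probed with polyclonal antibodies, HRP/DAB detection. Representative of ≥3 experiments.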

HEp-2 [2] = experiment: Induction of apoptosis in human Hep2 cells at 36 uM after 24 hrs by MTT assay in presence of Ac-LEHD-cmk caspase 9 inhibitor
In short: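 Pretreatment: HEp-2 (1.2 × 10^4/well, plated 24 h earlier) given caspase-9 inhibitor Ac-LEHD-cmk at 5, 10 or 20 µM for 1 h. Then 36 µM for 24 h. Inhibitory ratio by MTT, n = 3, mean ± SD.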

HEp-2 [3] = experiment: Induction of apoptosis in human Hep2 cells at 36 uM after 24 hrs by MTT assay in presence of z-VAD-fmk pan-caspase inhibitor
In short: (§2)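 HEp-2 cells in RPMI-1640 with 10% FBS at 37 °C, 5% CO2, seeded at 1.2 × 10^4 cells/well and grown 24 h. Pretreated 1 h with z-DEVD-fmk (5 µM, line 1) or z-VAD-fmk (10 µM, line 2), then exposed to 36 µM agent for 24 h, with DMSO below 0.05%. Cell inhibitory ratio read by MTT; n = 3, mean ± SD.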

HEp-2 [4] = experiment: Induction of apoptosis in human Hep2 cells at 36 uM after 24 hrs by MTT assay in presence of z-DEVD-fmk caspase 3 inhibitor; in short: as §2
HEp-2 [5] = experiment: Induction of apoptosis in human Hep2 cells assessed as increase in pro-apoptotic Bax protein at 36 uM after 24 hrs by Western blot analysis in presence of NAC; in short: as §1
HEp-2 [6] = experiment: Induction of apoptosis in human Hep2 cells assessed as decrease in Bcl-2 at 36 uM after 24 hrs by Western blot analysis in presence of NAC; in short: as §1
HEp-2 [7] = experiment: Induction of apoptosis in human Hep2 cells assessed as increase in AIF level at 36 uM after 24 hrs by Western blot analysis in presence of NAC; in short: as §1
HEp-2 [8] = experiment: Induction of apoptosis in human Hep2 cells assessed as cleaved caspase 3 level at 36 uM after 24 hrs by Western blot analysis in presence of NAC; in short: as §1
HEp-2 [9] = experiment: Induction of apoptosis in human Hep2 cells assessed as caspase activated DNase level at 36 uM after 24 hrs by Western blot analysis in presence of NAC; in short: as §1
HEp-2 [10] = experiment: Induction of apoptosis in human Hep2 cells assessed as increase in pro-apoptotic Bax protein at 36 uM after 24 hrs by Western blot analysis in presence of CAT; in short: as §1
HEp-2 [11] = experiment: Induction of apoptosis in human Hep2 cells assessed as decrease in Bcl-2 at 36 uM after 24 hrs by Western blot analysis in presence of CAT; in short: as §1
HEp-2 [12] = experiment: Induction of apoptosis in human Hep2 cells assessed as increase in AIF level at 36 uM after 24 hrs by Western blot analysis in presence of CAT; in short: as §1
HEp-2 [13] = experiment: Induction of apoptosis in human Hep2 cells assessed as cleaved caspase 3 level at 36 uM after 24 hrs by Western blot analysis in presence of CAT; in short: as §1
HEp-2 [14] = experiment: Induction of apoptosis in human Hep2 cells assessed as caspase activated DNase level at 36 uM after 24 hrs by Western blot analysis in presence of CAT; in short: as §1
HEp-2 [15] = experiment: Induction of apoptosis in human Hep2 cells assessed as decrease in cyclin B level at 36 uM after 24 hrs by Western blot analysis; settings: TDE = time-dependent effect; in short: as §1
HEp-2 [16] = experiment: Induction of apoptosis in human Hep2 cells assessed as decrease in cdc2 level at 36 uM after 24 hrs by Western blot analysis; settings: TDE = time-dependent effect; in short: as §1
HEp-2 [17] = experiment: Induction of apoptosis in human Hep2 cells assessed as increase in phospho-cdc2 (Tyr15) level at 36 uM from 6 to 24 hrs by Western blot analysis; in short: as §1
HEp-2 [18] = experiment: Induction of apoptosis in human Hep2 cells assessed as increase in phospho-cdc25C (ser216) level at 36 uM from 6 to 24 hrs by Western blot analysis; in short: as §1
HEp-2 [19] = experiment: Induction of apoptosis in human Hep2 cells assessed as increase in p21/WAF1 level at 36 uM from 6 to 24 hrs by Western blot analysis; in short: as §1
HEp-2 [20] = experiment: Induction of apoptosis in human Hep2 cells assessed as increase in p21/WAF1 level at 36 uM after 24 hrs by Western blot analysis; in short: as §1
HEp-2 [21] = experiment: Induction of apoptosis in human Hep2 cells assessed as decrease in cyclin B level at 36 uM after 24 hrs by Western blot analysis in presence of NAC; in short: as §1
HEp-2 [22] = experiment: Induction of apoptosis in human Hep2 cells assessed as decrease in cdc2 level at 36 uM after 24 hrs by Western blot analysis in presence of NAC; in short: as §1
HEp-2 [23] = experiment: Induction of apoptosis in human Hep2 cells assessed as increase in phospho-cdc2 (Tyr15) level at 36 uM from 6 to 24 hrs by Western blot analysis in presence of NAC; in short: as §1
HEp-2 [24] = experiment: Induction of apoptosis in human Hep2 cells assessed as increase in phospho-cdc25C (ser216) level at 36 uM from 6 to 24 hrs by Western blot analysis in presence of NAC; in short: as §1
HEp-2 [25] = experiment: Induction of apoptosis in human Hep2 cells assessed as increase in p21/WAF1 level at 36 uM from 6 to 24 hrs by Western blot analysis in presence of NAC; in short: as §1
HEp-2 [26] = experiment: Induction of apoptosis in human Hep2 cells assessed as increase in p21/WAF1 level at 36 uM after 24 hrs by Western blot analysis in presence of NAC; in short: as §1

Measured: Activity

C=C1C(=O)[C@]23[C@H](O)[C@H]1CC[C@H]2[C@@]12CO[C@]3(O)[C@@H](O)[C@@H]1C(C)(C)CC[C@@H]2O [ORIDONIN]
inactive: HEp-2 [3] | HEp-2 [4] | HEp-2 [5] | HEp-2 [6] | HEp-2 [7] | HEp-2 [8] | HEp-2 [9] | HEp-2 [10] | HEp-2 [11] | HEp-2 [12] | HEp-2 [13] | HEp-2 [14] | HEp-2 [20] | HEp-2 [21] | HEp-2 [22] | HEp-2 [23] | HEp-2 [24] | HEp-2 [25] | HEp-2 [26]
active: HEp-2 [1] tde | HEp-2 [2] | HEp-2 [15] tde | HEp-2 [16] tde | HEp-2 [17] | HEp-2 [18] | HEp-2 [19]
